Experimental findings from ChEMBL document CHEMBL1124586, “Carbohydrate biguanides as potential hypoglycemic agents” (1989) are described below.

In general, inhibition in vivo refers to the drop in the measured response relative to a control, in per cent.

The structures appear in SMILES notation.

Format in all cases: functional
For experiment [1], the system named is Rattus norvegicus. In words: Percent inhibition of glucose rise, following 100 mg/kg oral dose in fasted nondiabetic rats. The method in brief: (§1)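 Rats fasted 18 h were dosed orally around 9 a.m. with drug or vehicle (0.5% w/v methylcellulose suspension or aqueous solution), dosed on salt-free basis by mean group body weight, 60 min before oral glucose 1.0 g/kg. Tail-vein blood at 0 and 30 min, glucose oxidase on deproteinized whole blood. Rise corrected for no-glucose vehicle rats; %inhibition = 100(ΔGV−ΔGD)/ΔGV; mean ± SEM.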

Experiment [2] has as its system Rattus norvegicus. In words: Rise in the blood glucose level after 30 min following 100 mg/kg oral dose in fasted nondiabetic rats. The method in brief:
(§2)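 Rats fasted 18 h, dosed orally (0.5% w/v methylcellulose suspension or aqueous solution; controls got the same vehicle) 60 min before an oral glucose load of 1.0 g/kg. Tail-vein blood was taken just before (0 min) and 30 min after glucose. Whole blood was deproteinized with Ba(OH)2/ZnSO4 and glucose read by glucose oxidase. Values are mean ± SEM, n rats per group.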

In experiment [3] the test system is Rattus norvegicus. In words: Rise in the glucose level 100 mg/kg oral dose in fasted nondiabetic rats. The method in brief: (§3)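 Fasted rats (18 h) were given oral drug or vehicle 60 min before 1.0 g/kg oral glucose, with glucose-oxidase readings on tail blood at 0 and 30 min. The change from 0 min was corrected by subtracting the change in vehicle rats given no glucose. Groups were compared with vehicle by ANOVA/Dunnett (p ≤ 0.05). % inhibition = 100(ΔGV − ΔGD)/ΔGV.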

The test system of experiment [4] is Rattus norvegicus. The experiment is described as follows: Rise in the blood glucose level after 0 min following 100 mg/kg oral dose in fasted nondiabetic rats. The method in brief:
as §2

Experiment [5] relates to Rattus norvegicus. The experiment is described as follows: Rise in the blood glucose level after 30 min following 200 mg/kg oral dose in fasted nondiabetic rats. The method in brief: as §2
The test system of experiment [6] is Rattus norvegicus. In words: Rise in the blood glucose level at 200 mg/kg oral dose in fasted nondiabetic rats. The method in brief:
as §3

The subject of experiment [7] is Rattus norvegicus. The experiment is described as follows: Percent inhibition of glucose rise, following 200 mg/kg oral dose in fasted nondiabetic rats. The method in brief: as §1
In experiment [8] the test system is Rattus norvegicus. The experiment is described as follows: Rise in the blood glucose level at 100 mg/kg oral dose in fasted nondiabetic rats. The method in brief:
as §3

The subject of experiment [9] is Rattus norvegicus. In words: Rise in the blood glucose level after 0 min following 200 mg/kg oral dose in fasted nondiabetic rats. The method in brief:
as §2

The subject of experiment [10] is Rattus norvegicus. The experiment is described as follows: Percent inhibition of glucose rise, following 150 mg/kg oral dose in fasted nondiabetic rats. The method in brief:
as §1

Experiment [11] has as its system Rattus norvegicus. In words: Rise in the blood glucose level after 30 min following 300 mg/kg oral dose in fasted nondiabetic rats. The method in brief: as §2
The subject of experiment [12] is Rattus norvegicus. In words: Rise in the blood glucose level after 0 min following 10 mg/kg oral dose in fasted nondiabetic rats. The method in brief:
as §2

Experiment [13] has as its system Rattus norvegicus. The experiment is described as follows: Rise in the blood glucose level after 30 min following 50 mg/kg oral dose in fasted nondiabetic rats. The method in brief:
as §2

Experiment [14] relates to Rattus norvegicus. The experiment is described as follows: Rise in the blood glucose level after 0 min following 50 mg/kg oral dose in fasted nondiabetic rats. The method in brief: as §2
Experiment [15] deals with Rattus norvegicus. The experiment is described as follows: Percent inhibition of glucose rise, following 50 mg/kg oral dose in fasted nondiabetic rats. The method in brief: as §1
For experiment [16], the system named is Rattus norvegicus. The experiment is described as follows: Rise in the blood glucose level at 50 mg/kg oral dose in fasted nondiabetic rats. The method in brief: as §3
Experiment [17] relates to Rattus norvegicus. In words: Rise in the blood glucose level after 30 min following 10 mg/kg oral dose in fasted nondiabetic rats. The method in brief: as §2
For experiment [18], the system named is Rattus norvegicus. In words: Rise in the blood glucose level at 150 mg/kg oral dose in fasted nondiabetic rats. The method in brief:
as §3

The subject of experiment [19] is Rattus norvegicus. In words: Rise in the blood glucose level at 300 mg/kg oral dose in fasted nondiabetic rats. The method in brief:
as §3

Experiment [20] deals with Rattus norvegicus. In words: Rise in the blood glucose level after 0 min following 300 mg/kg oral dose in fasted nondiabetic rats. The method in brief:
as §2

The test system of experiment [21] is Rattus norvegicus. In words: Percent inhibition of glucose rise, following 300 mg/kg oral dose in fasted nondiabetic rats. The method in brief: as §1
Experiment [22] deals with Rattus norvegicus. In words: Rise in the blood glucose level after 0 min following 150 mg/kg oral dose in fasted nondiabetic rats. The method in brief:
as §2

Experiment [23] relates to Rattus norvegicus. The experiment is described as follows: Rise in the blood glucose level at 10 mg/kg oral dose in fasted nondiabetic rats. The method in brief:
as §3

Experiment [24] deals with Rattus norvegicus. In words: Rise in the blood glucose level after 30 min following 150 mg/kg oral dose in fasted nondiabetic rats. The method in brief: as §2
In experiment [25] the test system is Rattus norvegicus. In words: Percent inhibition of glucose rise, following 10 mg/kg oral dose in fasted nondiabetic rats. The method in brief:
as §1

Turning to `N=C(N)/N=C(\N)NCC1OC(O)[C@H](O)C(O)C1O` (some centres undefined), the inhibition in vivo at 100 mg/kg in the experiment on Rattus norvegicus [1] was -14%. Besides, the Glucose rise with Rattus norvegicus [2] amounted to 145 mg/dL; in the experiment with Rattus norvegicus [3], 77 mg/dL; with Rattus norvegicus [4], 68 mg/dL.

Regarding `COC1OC(C/N=C(/N)N=C(N)N)[C@@H](OCc2ccccc2)C(OCc2ccccc2)[C@H]1OCc1ccccc1` (some centres undefined), the inhibition in vivo at 100 mg/kg in the experiment on Rattus norvegicus [1] is 47%. In addition, the results for the Glucose rise with Rattus norvegicus [2], in the experiment on Rattus norvegicus [3] and in the experiment on Rattus norvegicus [4] were 123 mg/dL, 41 mg/dL and 82 mg/dL, respectively.

For the molecule `CC1(C)O[C@@H]2CO[C@@]3(C/N=C(/N)N=C(N)N)OC(C)(C)OC3[C@@H]2O1` (some centres undefined), the inhibition in vivo at 100 mg/kg in the experiment on Rattus norvegicus [1] is -29%. Further, the Glucose rise with Rattus norvegicus [2] is 152 mg/dL; in the experiment on Rattus norvegicus [3], 85 mg/dL; with Rattus norvegicus [4], 67 mg/dL.

As to `N=C(N)/N=C(\NCCc1ccccc1)NC1OC(CO)[C@@H](O)C(O)[C@H]1O` (some centres undefined), in the experiment with Rattus norvegicus [1], the inhibition in vivo at 100 mg/kg is 9%. Besides, the Glucose rise in the experiment on Rattus norvegicus [2] is 137 mg/dL; with Rattus norvegicus [3] it was 63 mg/dL; in the experiment on Rattus norvegicus [4] it was 74 mg/dL.

Turning to `CO[C@H]1OC(CNC(=N)NC(=N)N)[C@@H](O)C(O)[C@H]1O` (some centres undefined), the inhibition in vivo at 100 mg/kg in the experiment on Rattus norvegicus [1] came to 12%. Moreover, the Glucose rise with Rattus norvegicus [2] was 133 mg/dL; in the experiment with Rattus norvegicus [3] it was 61 mg/dL; with Rattus norvegicus [4], 72 mg/dL.

With `N=C(N)/N=C(\N)NCCC1OC(CO)[C@@H](O)C1O` (some centres undefined), in the experiment on Rattus norvegicus [1], the inhibition in vivo at 100 mg/kg was 26%. Further, the Glucose rise came to 127 mg/dL with Rattus norvegicus [2], 53 mg/dL in the experiment on Rattus norvegicus [3] and 74 mg/dL in the experiment on Rattus norvegicus [4].

Consider `N=C(N)/N=C(\S)NC1OC(CO)[C@@H](O)C(O)[C@H]1O` (some centres undefined), for which the inhibition in vivo at 100 mg/kg in the experiment with Rattus norvegicus [1] is 9%. Moreover, the values for the Glucose rise in the experiment with Rattus norvegicus [2], in the experiment with Rattus norvegicus [3] and with Rattus norvegicus [4] were 139 mg/dL, 63 mg/dL and 76 mg/dL, respectively.

For `CC1(C)OC2C(C/N=C(\N)N=C(N)N)O[C@@H]3OC(C)(C)O[C@@H]3C2O1` (some centres undefined), the inhibition in vivo at 100 mg/kg in the experiment on Rattus norvegicus [1] was -12%. Moreover, the Glucose rise turned out to be 141 mg/dL in the experiment with Rattus norvegicus [2], 74 mg/dL with Rattus norvegicus [3] and 67 mg/dL in the experiment with Rattus norvegicus [4].

With `CC1(C)O[C@H]2OC3C(OC(C)(C)O[C@@H]3C/N=C(\N)N=C(N)N)[C@H]2O1` (some centres undefined), in the experiment with Rattus norvegicus [1], the inhibition in vivo at 100 mg/kg worked out at 48%. Also, the Glucose rise in the experiment with Rattus norvegicus [2] was 118 mg/dL; in the experiment with Rattus norvegicus [4], 78 mg/dL; in the experiment on Rattus norvegicus [5], 121 mg/dL; with Rattus norvegicus [6], 43 mg/dL; with Rattus norvegicus [8], 40 mg/dL; with Rattus norvegicus [9] it was 78 mg/dL. For the same molecule, the inhibition in vivo at 200 mg/kg in the experiment on Rattus norvegicus [7] was found to be 45%.

For the molecule `CN(C)C(=N)NC(=N)N` [METFORMIN], in the experiment with Rattus norvegicus [1], the inhibition in vivo at 100 mg/kg turned out to be 41%. Also, the Glucose rise with Rattus norvegicus [2] was found to be 113 mg/dL; with Rattus norvegicus [3] it was 45 mg/dL; with Rattus norvegicus [4] it was 68 mg/dL.

`N=C(N)NC(=N)NCCc1ccccc1` [PHENFORMIN]: in the experiment on Rattus norvegicus [10], the inhibition in vivo at 150 mg/kg came out at 71%. For the same molecule, in the experiment on Rattus norvegicus [1], the inhibition in vivo at 100 mg/kg came to 64%. Further, the Glucose rise worked out at 21 mg/dL in the experiment on Rattus norvegicus [11]; 61 mg/dL in the experiment with Rattus norvegicus [12]; 101 mg/dL in the experiment on Rattus norvegicus [2]; 98 mg/dL with Rattus norvegicus [13]; 63 mg/dL in the experiment on Rattus norvegicus [14]; 70 mg/dL in the experiment with Rattus norvegicus [4]. The Glucose rise with Rattus norvegicus [16] came out at 35 mg/dL; in the experiment with Rattus norvegicus [17], 129 mg/dL; in the experiment with Rattus norvegicus [18] it was 26 mg/dL; in the experiment with Rattus norvegicus [19], 21 mg/dL; in the experiment on Rattus norvegicus [20], 70 mg/dL; in the experiment on Rattus norvegicus [22], 58 mg/dL. For the same molecule, the Glucose rise is 31 mg/dL in the experiment on Rattus norvegicus [8], 68 mg/dL with Rattus norvegicus [23] and 84 mg/dL in the experiment with Rattus norvegicus [24]. In the experiment with Rattus norvegicus [15], the inhibition in vivo at 50 mg/kg turned out to be 57%. Besides, the inhibition in vivo at 300 mg/kg with Rattus norvegicus [21] worked out at 81%. In the experiment with Rattus norvegicus [25], the inhibition in vivo at 10 mg/kg stood at 0%.
